Measured values as given in ChEMBL document CHEMBL5724801, “EUbOPEN Chemogenomics Library - Multiplex” (2024).
Where “and” joins values, the source holds several entries; their conditions need not be identical. Equal entries are not always repeated.

System: Fibroblast
Assay: Multiplex assay against human fibroblast
Format: toxicity, cell-based
Outline: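 Cells stained live at seeding with Hoechst33342, BioTracker Green Microtubule Cytoskeleton Dye, MitoTracker Red and Annexin V Alexa Fluor 680 were imaged on a CQ1 microscope at 37°C and 5% CO2 after compound addition. Their classification by CellPathfinder machine-learning gating ran from Hoechst high-intensity objects versus normal cells, to healthy, pyknosed or fragmented nuclei among normal cells, to mitotic or apoptotic among pyknosed cells. Tubulin, mitochondrial-mass and membrane-permeability phenotypes are per cents of healthy-nucleus cells.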

[1] = 12 h, 1 µM, compound concentration 1 uM
[2] = 12 h, 10 µM, compound concentration 10 uM
[3] = 24 h, 1 µM, compound concentration 1 uM
[4] = 24 h, 10 µM, compound concentration 10 uM
[5] = 48 h, 1 µM, compound concentration 1 uM
[6] = 48 h, 10 µM, compound concentration 10 uM

C[C@H](NC(=O)CNC(=O)c1cccc(Cl)c1)c1ccccc1
Population Apoptotic (%) [1]: 50% and 44% | Population Fragmented Nuclei (%) [1]: 18% and 28% | Population Healthy Nuclei (%) [1]: 71% and 53% | Population Hoechst High Intensity Objects (%) [1]: 0% and 3% | Population Membrane Permeable-Phenotype (%) [1]: 0% and 6% | Population Mitochondria Different-Phenotype (%) [1]: 4% and 2% | Population Mitotic Cells (%) [1]: 50% and 56% | Population Normal (%) [1]: 100% and 96% | Population Pyknosed Nuclei (%) [1]: 10% and 18% | Population Tubulin-Different-Phenotype (%) [1]: 17% and 41% | Total Cell Count [1]: 94 and 140 | Population Apoptotic (%) [2]: 48% and 43% | Population Fragmented Nuclei (%) [2]: 15% and 31% | Population Healthy Nuclei (%) [2]: 58% and 43% | Population Hoechst High Intensity Objects (%) [2]: 2% and 1% | Population Membrane Permeable-Phenotype (%) [2]: 0% and 13% | Population Mitochondria Different-Phenotype (%) [2]: 8% and 3% | Population Mitotic Cells (%) [2]: 51% and 56% | Population Normal (%) [2]: 97% and 98% | Population Pyknosed Nuclei (%) [2]: 26% and 24% | Population Tubulin-Different-Phenotype (%) [2]: 35% and 54% | Total Cell Count [2]: 106 and 124 | Population Apoptotic (%) [3]: 43% and 33% | Population Fragmented Nuclei (%) [3]: 17% and 30% | Population Healthy Nuclei (%) [3]: 65% and 50% | Population Hoechst High Intensity Objects (%) [3]: 1% and 3% | Population Membrane Permeable-Phenotype (%) [3]: 1% and 8% | Population Mitochondria Different-Phenotype (%) [3]: 3% and 4% | Population Mitotic Cells (%) [3]: 56% and 66% | Population Normal (%) [3]: 98% and 96% | Population Pyknosed Nuclei (%) [3]: 17% and 19% | Population Tubulin-Different-Phenotype (%) [3]: 25% and 42% | Total Cell Count [3]: 93 and 145 | Population Apoptotic (%) [4]: 52% and 56% | Population Fragmented Nuclei (%) [4]: 14% and 33% | Population Healthy Nuclei (%) [4]: 61% and 45% | Population Hoechst High Intensity Objects (%) [4]: 2% and 5% | Population Membrane Permeable-Phenotype (%) [4]: 1% and 5% | Population Mitochondria Different-Phenotype (%) [4]: 3% and 7% | Population Mitotic Cells (%) [4]: 48% and 43% | Population Normal (%) [4]: 97% and 94% | Population Pyknosed Nuclei (%) [4]: 24% and 20% | Population Tubulin-Different-Phenotype (%) [4]: 45% and 64% | Total Cell Count [4]: 107 and 118 | Population Apoptotic (%) [5]: 33% and 40% | Population Fragmented Nuclei (%) [5]: 20% and 29% | Population Healthy Nuclei (%) [5]: 67% and 52% | Population Hoechst High Intensity Objects (%) [5]: 1% and 3% | Population Membrane Permeable-Phenotype (%) [5]: 0% and 4% | Population Mitochondria Different-Phenotype (%) [5]: 0% and 2% | Population Mitotic Cells (%) [5]: 66% and 60% | Population Normal (%) [5]: 98% and 96% | Population Pyknosed Nuclei (%) [5]: 12% and 17% | Population Tubulin-Different-Phenotype (%) [5]: 26% and 44% | Total Cell Count [5]: 95 and 147 | Population Apoptotic (%) [6]: 68% and 69% | Population Fragmented Nuclei (%) [6]: 15% and 38% | Population Healthy Nuclei (%) [6]: 56% and 50% | Population Hoechst High Intensity Objects (%) [6]: 7% and 4% | Population Membrane Permeable-Phenotype (%) [6]: 1% and 6% | Population Mitochondria Different-Phenotype (%) [6]: 15% and 5% | Population Mitotic Cells (%) [6]: 31% and 30% | Population Normal (%) [6]: 92% and 95% | Population Pyknosed Nuclei (%) [6]: 27% and 11% | Population Tubulin-Different-Phenotype (%) [6]: 50% and 67% | Total Cell Count [6]: 112 and 121

Cn1cc(C(=O)OCC2CCN(CCNS(C)(=O)=O)CC2)c2ccccc21
Population Apoptotic (%) [1]: 44% and 33% | Population Fragmented Nuclei (%) [1]: 13% and 21% | Population Healthy Nuclei (%) [1]: 71% and 46% | Population Hoechst High Intensity Objects (%) [1]: 1% and 4% | Population Membrane Permeable-Phenotype (%) [1]: 0% and 9% | Population Mitochondria Different-Phenotype (%) [1]: 3% and 1% | Population Mitotic Cells (%) [1]: 55% and 66% | Population Normal (%) [1]: 98% and 95% | Population Pyknosed Nuclei (%) [1]: 14% and 32% | Population Tubulin-Different-Phenotype (%) [1]: 23% and 37% | Total Cell Count [1]: 202 and 164 | Population Apoptotic (%) [2]: 48% and 25% | Population Fragmented Nuclei (%) [2]: 29% and 32% | Population Healthy Nuclei (%) [2]: 55% and 51% | Population Hoechst High Intensity Objects (%) [2]: 3% and 5% | Population Membrane Permeable-Phenotype (%) [2]: 0% and 5% | Population Mitochondria Different-Phenotype (%) [2]: 9% and 7% | Population Mitotic Cells (%) [2]: 51% and 75% | Population Normal (%) [2]: 96% and 94% | Population Pyknosed Nuclei (%) [2]: 14% and 16% | Population Tubulin-Different-Phenotype (%) [2]: 41% and 47% | Total Cell Count [2]: 207 and 184 | Population Apoptotic (%) [3]: 31% and 30% | Population Fragmented Nuclei (%) [3]: 13% and 25% | Population Healthy Nuclei (%) [3]: 74% and 47% | Population Hoechst High Intensity Objects (%) [3]: 5% and 2% | Population Membrane Permeable-Phenotype (%) [3]: 0% and 7% | Population Mitochondria Different-Phenotype (%) [3]: 0% and 6% | Population Mitotic Cells (%) [3]: 68% and 69% | Population Normal (%) [3]: 94% and 97% | Population Pyknosed Nuclei (%) [3]: 11% and 26% | Population Tubulin-Different-Phenotype (%) [3]: 23% and 48% | Total Cell Count [3]: 201 and 168 | Population Apoptotic (%) [4]: 80% and 41% | Population Fragmented Nuclei (%) [4]: 33% and 40% | Population Healthy Nuclei (%) [4]: 53% and 43% | Population Hoechst High Intensity Objects (%) [4]: 5% and 4% | Population Membrane Permeable-Phenotype (%) [4]: 0% and 3% | Population Mitochondria Different-Phenotype (%) [4]: 3% and 5% | Population Mitotic Cells (%) [4]: 20% and 58% | Population Normal (%) [4]: 94% and 95% | Population Pyknosed Nuclei (%) [4]: 13% and 16% | Population Tubulin-Different-Phenotype (%) [4]: 42% and 52% | Total Cell Count [4]: 201 and 188 | Population Apoptotic (%) [5]: 54% and 52% | Population Fragmented Nuclei (%) [5]: 14% and 33% | Population Healthy Nuclei (%) [5]: 72% and 54% | Population Hoechst High Intensity Objects (%) [5]: 5% and 4% | Population Membrane Permeable-Phenotype (%) [5]: 0% and 5% | Population Mitochondria Different-Phenotype (%) [5]: 1% and 2% | Population Mitotic Cells (%) [5]: 45% and 47% | Population Normal (%) [5]: 94% and 95% | Population Pyknosed Nuclei (%) [5]: 12% | Population Tubulin-Different-Phenotype (%) [5]: 23% and 43% | Total Cell Count [5]: 197 and 177 | Population Apoptotic (%) [6]: 68% and 50% | Population Fragmented Nuclei (%) [6]: 28% and 40% | Population Healthy Nuclei (%) [6]: 58% and 46% | Population Hoechst High Intensity Objects (%) [6]: 9% and 6% | Population Membrane Permeable-Phenotype (%) [6]: 0% and 2% | Population Mitochondria Different-Phenotype (%) [6]: 9% and 8% | Population Mitotic Cells (%) [6]: 32% and 50% | Population Normal (%) [6]: 90% and 93% | Population Pyknosed Nuclei (%) [6]: 13% and 12% | Population Tubulin-Different-Phenotype (%) [6]: 49% and 60% | Total Cell Count [6]: 199 and 190
